Reference: article PMC8966662 (RSC Advances, 2022)
Read-outs that look alike come from different tables or passages of the source.

Key:
[1] = in vitro bioavailability, dialysis tubing procedure; type: in vitro ADME; conditions: sum of pepsin (stage 1) and pancreatin (stage 2) bioavailability
Procedure, shortened: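 Test compound at 1.0 × 10³ μM in DMSO, with porcine pepsin and 2.0 w/v% sodium cholate, sealed in a dialysis bag in 8.5 × 10⁻¹ N HCl, shaking at 37 ± 0.5 °C for 2 h. Porcine pancreatin in NaHCO3, amylase and esterase then added; bag in pH 7.0 phosphate buffer, 37 °C, 4 h. Outer liquid sampled after each stage and quantified by UV-Vis against pH 1.0/7.0 calibration curves as % unchanged compound recovered; triplicate.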

strain TA 98 = conditions: cited from earlier work
[2] = ref 13 (Grande et al.); cited from earlier work
[3] = 2,2-diphenyl-1-picrylhydrazyl; type: biochemical; conditions: result in words
Procedure, shortened: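 DPPH· freshly prepared at 50 μM in methanol; test compound stocks in DMSO. Sample mixed with DPPH· solution, kept 30 min in the dark, absorbance read at 517 nm by UV-Vis. %RSA calculated against DMSO vehicle control across a series of sample concentrations. IC50 taken from %RSA plots.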

| Structure (SMILES) | total in vitro bioavailability [1] [%] | further results |
| --- | --- | --- |
| NC(=O)COc1cc(OCC(N)=O)c2c(=O)cc(-c3ccc(OCC(N)=O)c(OCC(N)=O)c3)oc2c1 [Compound 5S3, 2,2′-((4-(5,7-bis(2-amino-2-oxoethoxy)-4-oxo-4H-chromen-2-yl)-1,2-phenylene)bis(oxy))diacetamide] | 34.87 ± 0.87 | – |
| NC(=O)COc1ccc2c(=O)c(OCC(N)=O)c(-c3ccc(OCC(N)=O)c(OCC(N)=O)c3)oc2c1 [Compound 3S3, 2,2′-((4-(3,7-bis(2-amino-2-oxoethoxy)-4-oxo-4H-chromen-2-yl)-1,2-phenylene)bis(oxy))diacetamide] | 34.81 ± 0.85 | – |
| NC(=O)COc1cc(OCC(N)=O)c2c(=O)c(OCC(N)=O)c(-c3ccc(OCC(N)=O)c(OCC(N)=O)c3)oc2c1 [Compound 1S3, 2,2′,2′′-((2-(3,4-bis(2-amino-2-oxoethoxy)phenyl)-4-oxo-4H-chromene-3,5,7-triyl)tris(oxy))triacetamide] | 20.70 ± 0.29 | toxicity in mutagenicity study (strain TA 98): nontoxic |
| O=c1c(O)c(-c2ccc(O)c(O)c2)oc2cc(O)cc(O)c12 [Compound 1S0, quercetin] | – | total in vitro bioavailability [2]: 10.7 ± 1.3% |
| O=c1cc(-c2ccc(O)cc2)oc2cc(O)cc(O)c12 [Compound 2S0, apigenin, reference compound] | 16.59 | DPPH free radical scavenging activity (%RSA) [3]: very low |
| O=c1c(O)c(-c2ccc(O)c(O)c2)oc2cc(O)ccc12 [Compound 3S0, Fisetin, reference compound] | 16.19 | – |
| NC(=O)COc1ccc(-c2cc(=O)c3c(OCC(N)=O)cc(OCC(N)=O)cc3o2)cc1 [Compound 2S3, 2,2′-((2-(4-(2-amino-2-oxoethoxy)phenyl)-4-oxo-4H-chromene-5,7-diyl)bis(oxy))diacetamide] | 22.20 ± 0.82 | toxicity in mutagenicity study (strain TA 98): nontoxic; mutagenic activity (strain TA 98; strain TA 98): did not show any mutagenic activity; DPPH free radical scavenging activity (%RSA) [3]: very low |
| NC(=O)COc1ccc(-c2oc3cc(OCC(N)=O)cc(OCC(N)=O)c3c(=O)c2OCC(N)=O)cc1 [Compound 4S3, 2,2′,2′′-((2-(4-(2-amino-2-oxoethoxy)phenyl)-4-oxo-4H-chromene-3,5,7-triyl)tris(oxy))triacetamide] | 21.34 ± 0.50 | – |
| O=c1c(O)c(-c2ccc(O)cc2)oc2cc(O)cc(O)c12 [Compound 4S0, kaempferol, reference compound] | 15.40 | – |
| O=c1cc(-c2ccc(O)c(O)c2)oc2cc(O)cc(O)c12 [Compound 5S0, luteolin, reference compound] | 19.29 | – |
